# Screening results as filed in PubChem.
# CaV13 ICDI inh: Disruptors of the CACNA1D IQ motif to Ca2+-dependent inactivation inhibitor domain association, primary screening, Förster resonance energy transfer in intact living … | HEK cells, CFP/YFP FRET ICDI-IQ, plate reader, 10 min; percent FRET-ratio fall versus neutral wells | inhibition, % at 12.3 µM | hit rate 0.098% among 340,000 | AID 743397;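 active = mean replicate inhibition of at least 30% and at least 1% of replicates passing that level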;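 note: 0% = median of the neutral control wells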
# ADAM10 inh: inhibits human ADAM10; inhibition, % at 7 µM; recombinant ADAM10, EDANS/DABCYL FRET peptide cleavage, 3 h; hit rate 0.62% among 370,000;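 active = inhibition above a per-campaign cutoff equal to the mean of compounds falling between control-based bounds plus 3 SD, cut at about 20% in these data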;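 note: 0% = DMSO wells while the 100% control is not disclosed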
# ADAM17 inh: inhibitors of human ADAM17; P78536; recombinant ADAM17, EDANS/DABCYL FRET peptide cleavage; inhibition, % at 6.95 µM; hit rate 0.83% among 370,000;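 active = inhibition above the mean of compounds lying between control limits plus 3 SD, set per campaign, cut at about 8.5% in these data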;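 note: 0% = DMSO-only wells as the low control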
# Arr AP2 block: human beta-arrestin and AP2 interaction inhibition. FITC-arrestin peptide / GST-AP2 beads, flow cytometry; AP2 beta2 appendage carries R879A mutation. inhibition, % at 10 µM. hit rate 0.31% among 340,000. AID 504490;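 active = inhibition above a set limit, near 3 SD of compounds lacking own fluorescence, cut at about 54% in these data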;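 note: plate controls were DMSO wells for no effect and 5 µM unlabelled arrestin peptide for full effect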
#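 Material – AP2 appendage R879A on GSH beads · Buffer or medium – PBS with 0.05% Tween 20 and 0.1% BSA · Probe or stimulus – fluorescein-tagged arrestin peptide at 50 nM final · Incubation – compound with beads 12 min RT, then probe 1 h RT · Detection – high-throughput flow cytometry of beads, ex 488, em 535 nm · Evaluation – percent response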
# FAS TE block: FAS thioesterase (human) inhibition; P49327; recombinant FAS-TE, OMFH fluorogenic substrate, fluorescence endpoint; inhibition, % at 15 µM; hit rate 0.67% among 360,000;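 active = compounds whose normalised, plate-corrected inhibition of enzyme fluorescence in the single-dose primary screen is 50% or more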;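 note: 0% = DMSO with enzyme and 100% = substrate without enzyme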
# CendR NRP1 mod: modulators of CendR peptide binding to human neuropilin-1; O14786; FAM-RPARPAR peptide binding to NRP-1, fluorescence polarization; hit rate 0.85% among 360,000; inhibition, % at 25 µM; AID 602438;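 active = inhibition or corrected inhibition above about 18%, plus a signal ratio from 0.5 to 1.5, limit read from the data, passing the limit was not always enough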
# Target sequence (O14786 whole entry, looked up): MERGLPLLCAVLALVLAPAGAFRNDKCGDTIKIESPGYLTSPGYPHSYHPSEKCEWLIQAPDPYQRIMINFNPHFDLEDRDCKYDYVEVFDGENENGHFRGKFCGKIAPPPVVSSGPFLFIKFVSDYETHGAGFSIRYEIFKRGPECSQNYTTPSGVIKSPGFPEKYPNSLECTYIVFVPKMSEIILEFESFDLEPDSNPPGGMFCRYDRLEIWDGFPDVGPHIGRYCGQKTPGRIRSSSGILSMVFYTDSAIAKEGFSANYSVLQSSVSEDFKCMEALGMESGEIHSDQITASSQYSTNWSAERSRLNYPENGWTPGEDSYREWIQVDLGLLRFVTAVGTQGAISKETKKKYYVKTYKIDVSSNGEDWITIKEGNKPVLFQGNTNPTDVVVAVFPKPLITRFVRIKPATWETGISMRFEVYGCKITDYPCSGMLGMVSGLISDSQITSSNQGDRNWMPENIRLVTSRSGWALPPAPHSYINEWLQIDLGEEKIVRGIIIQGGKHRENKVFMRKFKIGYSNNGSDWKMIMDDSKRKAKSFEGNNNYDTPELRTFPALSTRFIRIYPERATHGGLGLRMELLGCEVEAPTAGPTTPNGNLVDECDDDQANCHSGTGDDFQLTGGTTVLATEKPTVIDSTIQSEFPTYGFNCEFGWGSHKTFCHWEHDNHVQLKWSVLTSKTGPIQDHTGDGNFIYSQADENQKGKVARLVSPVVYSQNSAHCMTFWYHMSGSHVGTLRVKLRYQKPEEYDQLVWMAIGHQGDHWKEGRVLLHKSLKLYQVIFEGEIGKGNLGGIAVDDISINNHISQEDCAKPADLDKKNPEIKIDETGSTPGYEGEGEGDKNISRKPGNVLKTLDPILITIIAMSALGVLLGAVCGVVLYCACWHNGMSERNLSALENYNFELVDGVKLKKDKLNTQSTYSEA
# ADAM10 ctr: counter-screen for ADAM17 exosite inhibitors: inhibitors of human ADAM10 | shares compounds with ADAM17 inh | recombinant ADAM10, EDANS/DABCYL FRET peptide cleavage, 3 h | inhibition, % at 6.95 µM | hit rate 47% among 2,900 | AID 743256;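 active = mean inhibition over the triplicate runs exceeds the activity threshold set in the earlier primary screen, cut at about 20% in these data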;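 note: 0% = DMSO wells and 100% = marimastat wells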
# ADAM17 confirm: confirmation of inhibitors of human ADAM17. hit rate 65% among 2,900. shares compounds with ADAM17 inh. inhibition, % at 6.95 µM. recombinant ADAM17, EDANS/DABCYL QFRET peptide cleavage;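 active = mean inhibition across replicates above the hit cutoff set in the primary screen, cut at about 8.5% in these data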;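 note: 0% = DMSO wells and 100% = marimastat wells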
# The depositor's hits bear a star; / = no result shown. Shown are actives, neighbours in structure and some others; about 2.9% of the full set was active somewhere.
SMILES,CaV13 ICDI inh,ADAM10 inh,ADAM17 inh,Arr AP2 block,FAS TE block,CendR NRP1 mod,ADAM10 ctr,ADAM17 confirm
Cc1ccc2c(c1)C(=O)N1[C@H]3c4cc(Br)ccc4OC[C@@H]3[C@H](c3ccccc3)[C@]1(C)C(=O)N2,-4.6,2.3,-3.7,-12.2,32.6,0.6,/,/
Clc1ccccc1Sc1cnc2ccccc2n1,/,1.2,8.8*,-1.3,14.7,16.2,-6.3,0.3
c1ccc(-n2c(SCc3cccc4ccccc34)nnc2-c2ccccn2)cc1,/,3.0,9.2*,/,/,/,14.5,12.1*
COc1ccc(C(=O)Nc2ccc3ccccc3c2)c(OC)c1,-4.8,12.7,2.6,-8.3,27.1,-17.0,/,/
CC1(C(=O)Nc2ccc3c(c2)OCO3)CCN1C(=O)CCc1ccc(Cl)cc1Cl (centres undefined),-11.0,6.1,1.8,/,12.3,-6.3,/,/
O=C(NC(=S)NCc1ccccc1)c1ccccc1F,-3.7,-8.9,-3.2,14.0,17.2,0.9,/,/
Nc1nc(N)nc(-c2ccc(Oc3ccccc3)cc2)n1,-9.5,-8.8,-0.2,16.0,-1.5,-0.7,/,/
Cc1ccc(-c2ccc(/C=N/NC(=S)Nc3ccccc3)o2)cc1[N+](=O)[O-],-6.1,13.6,14.2*,1.8,14.6,-5.3,24.4*,16.9*
O=C(NC(=S)NCCc1ccccc1)c1ccccc1F,-2.4,12.9,10.3*,7.8,21.9,13.8,11.9,5.7
COc1cc(NC2c3ccccc3C(=O)N2Cc2ccccc2Cl)cc(OC)c1 (centres undefined),-6.5,-2.5,-2.1,32.3,14.5,-7.8,/,/
CCOC(=O)CSC1=C(C#N)C(c2ccc(F)cc2)C(C(C)=O)=C(C)N1 (centres undefined),/,12.5,9.9*,0.6,9.8,-7.6,-12.9,-0.3
COc1ccc(OC)c(S(=O)(=O)N2CCC(C(=O)N3CCN(C4CCCCC4)CC3)CC2)c1,/,-5.1,-2.0,/,/,/,/,/
CCOC(=O)N1CCC(n2c(SCC(=O)Nc3ccccc3OC)nc3ccccc3c2=O)CC1,-5.5,16.6,10.2*,-4.5,35.5,-0.2,28.8*,16.0*
CCOc1ccc(NC(=O)CN(C)C(=O)c2cn(-c3ccc(C)cc3)nc2-c2cccc(OC)c2)cc1OCC,-5.3,9.3,14.5*,1.2,34.5,-2.0,34.3*,18.3*
Cc1cc(SCC(=O)OCC(=O)N2CCN(C(=O)c3ccco3)CC2)c(C)cc1Br,-8.5,7.4,1.6,23.2,0.1,2.9,/,/
CC(CN1CCCCC1)OC(=O)c1ccc2c(c1)OCCO2 (centres undefined),-3.2,0.3,-2.4,6.1,-3.6,-3.1,/,/
O=C(O)C1CCCN1S(=O)(=O)c1cccc(S(=O)(=O)N2CCCC2C(=O)O)c1 (centres undefined),-6.3,2.2,-1.7,-5.8,-9.0,-5.6,/,/
O=[N+]([O-])c1cc(-n2cnnn2)ccc1N1CCC(Cc2ccccc2)CC1,-4.1,26.4*,11.9*,-0.3,8.7,13.3,13.0,9.2*
COc1ccccc1NC(=O)c1ccc(Cl)c(S(=O)(=O)N2CCCCC2)c1,-6.0,13.8,10.1*,24.7,18.8,7.1,3.1,2.9
CCSc1ccc([C@@H]2[C@@H]3C(=O)N(CC)C(=O)[C@@H]3[C@]3(C(=O)OC)CCCCN23)cc1,-9.6,-7.3,0.4,23.1,16.0,4.4,/,/
CCOc1ccc(/C=N/OCC(=O)Nc2ccc(OCc3ccccc3)cc2)cc1OC,-4.5,3.5,-0.7,-4.1,20.3,3.5,/,/
Cc1cc(S(=O)(=O)Nc2ccc(C(=O)N3CCN(c4ccccc4O)CC3)cc2)ccc1F,/,17.3,10.0*,-11.6,6.5,-1.5,15.6,8.6*
